Experimental findings from ChEMBL document CHEMBL1137180, “Synthesis and structure-activity relationship of a novel sulfone series of TNF-alpha converting enzyme inhibitors” (Bioorg Med Chem Lett, 2004) are described below.

For experiment [1], the target named is Collagenase 3 (Homo sapiens, UniProt P45452). The experiment in a line: Inhibition of Matrix metalloprotease-13 (MMP-13). Put shortly:
(§1)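 Inhibition is reported as Ki (nM) against each isolated MMP. Each value comes from a single determination, with no replicates.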

Experiment [2] addresses 72 kDa type IV collagenase (Homo sapiens, UniProt P08253). Put plainly: inhibition of Matrix metalloprotease-2 (MMP-2). Put shortly:
as §1

Experiment [3] deals with Mus musculus. The experiment in a line: Compound was tested for anti TNF-alpha activity using LPS mouse model at 10 mg/kg p.o. It counts as functional. The note with it: route oral.
The target in experiment [4] is Disintegrin and metalloproteinase domain-containing protein 17 (Sus scrofa, UniProt O77636). Put plainly: Inhibition of porcine Tumor necrosis factor- alpha converting enzyme (TACE, ADAM17).
Experiment [5] concerns Caco-2. The experiment in a line: Permeability action in Caco-2 cells. It counts as functional, Homo sapiens. For orientation: Passage across Caco-2 layers is used to estimate intestinal permeability.
The target in experiment [6] is T1, Interstitial collagenase (Homo sapiens, UniProt P03956).
T1 sequence (P03956 whole entry): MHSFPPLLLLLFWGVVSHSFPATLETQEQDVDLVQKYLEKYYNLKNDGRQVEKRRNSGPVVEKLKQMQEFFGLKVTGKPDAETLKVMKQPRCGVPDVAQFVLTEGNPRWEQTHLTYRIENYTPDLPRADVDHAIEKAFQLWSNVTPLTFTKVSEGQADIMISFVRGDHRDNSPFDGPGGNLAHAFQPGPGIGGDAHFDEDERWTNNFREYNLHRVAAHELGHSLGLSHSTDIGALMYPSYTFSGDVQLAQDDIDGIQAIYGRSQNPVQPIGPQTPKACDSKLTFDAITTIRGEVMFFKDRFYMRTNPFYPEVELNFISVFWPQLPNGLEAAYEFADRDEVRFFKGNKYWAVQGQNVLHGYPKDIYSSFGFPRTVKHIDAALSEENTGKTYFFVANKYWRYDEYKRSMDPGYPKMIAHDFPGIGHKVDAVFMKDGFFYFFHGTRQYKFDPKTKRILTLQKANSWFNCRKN
Put plainly: Inhibition of Matrix metalloprotease-1 (MMP-1). Summed up:
as §1

Experiment [7] deals with Matrix metalloproteinase-9 (Homo sapiens, UniProt P14780). Put plainly: Inhibition of Matrix metalloprotease-9 (MMP-9). Put shortly: as §1
The target in experiment [8] is Disintegrin and metalloproteinase domain-containing protein 17 (Homo sapiens, UniProt P78536). Put plainly: Effect on TNF-Alpha release in LPS-stimulated human whole blood assay. It counts as functional, tissue-based.
The subject of experiment [9] is Mus musculus. Put plainly: Compound was tested for anti TNF-alpha activity using LPS mouse model at 5 mg/kg p.o. It counts as functional. The settings on record: route oral.
In experiment [10] the test system is Caco-2. The experiment in a line: Permeability action in Caco-2 cell. It counts as functional, Homo sapiens.

SMILES strings stand for the structures.

Sequence of Disintegrin and metalloproteinase domain-containing protein 17 (Homo sapiens, UniProt P78536) (P78536 whole entry, the tested form may be a part): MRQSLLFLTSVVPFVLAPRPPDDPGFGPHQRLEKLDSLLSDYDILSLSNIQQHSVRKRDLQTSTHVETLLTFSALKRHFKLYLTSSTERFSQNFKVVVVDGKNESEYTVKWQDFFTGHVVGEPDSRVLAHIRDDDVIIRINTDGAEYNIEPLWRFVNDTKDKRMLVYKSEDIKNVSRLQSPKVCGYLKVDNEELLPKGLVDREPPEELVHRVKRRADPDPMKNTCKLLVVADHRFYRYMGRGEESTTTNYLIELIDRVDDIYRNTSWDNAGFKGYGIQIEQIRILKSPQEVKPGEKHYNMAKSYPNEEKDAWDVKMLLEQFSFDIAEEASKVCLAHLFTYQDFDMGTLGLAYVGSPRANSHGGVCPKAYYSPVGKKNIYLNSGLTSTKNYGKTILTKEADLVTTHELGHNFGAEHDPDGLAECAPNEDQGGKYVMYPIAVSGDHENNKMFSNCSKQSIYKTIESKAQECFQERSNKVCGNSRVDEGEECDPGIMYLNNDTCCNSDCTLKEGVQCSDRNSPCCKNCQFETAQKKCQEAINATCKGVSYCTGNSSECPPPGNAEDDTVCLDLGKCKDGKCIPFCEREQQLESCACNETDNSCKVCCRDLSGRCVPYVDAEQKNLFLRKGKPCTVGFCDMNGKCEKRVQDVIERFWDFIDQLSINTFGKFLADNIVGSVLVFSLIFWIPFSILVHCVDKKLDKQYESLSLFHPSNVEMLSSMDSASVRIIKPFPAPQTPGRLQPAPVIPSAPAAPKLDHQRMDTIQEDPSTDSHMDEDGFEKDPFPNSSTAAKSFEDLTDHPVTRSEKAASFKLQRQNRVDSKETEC
Sequence of Matrix metalloproteinase-9 (P14780 whole entry, the tested form may be a part): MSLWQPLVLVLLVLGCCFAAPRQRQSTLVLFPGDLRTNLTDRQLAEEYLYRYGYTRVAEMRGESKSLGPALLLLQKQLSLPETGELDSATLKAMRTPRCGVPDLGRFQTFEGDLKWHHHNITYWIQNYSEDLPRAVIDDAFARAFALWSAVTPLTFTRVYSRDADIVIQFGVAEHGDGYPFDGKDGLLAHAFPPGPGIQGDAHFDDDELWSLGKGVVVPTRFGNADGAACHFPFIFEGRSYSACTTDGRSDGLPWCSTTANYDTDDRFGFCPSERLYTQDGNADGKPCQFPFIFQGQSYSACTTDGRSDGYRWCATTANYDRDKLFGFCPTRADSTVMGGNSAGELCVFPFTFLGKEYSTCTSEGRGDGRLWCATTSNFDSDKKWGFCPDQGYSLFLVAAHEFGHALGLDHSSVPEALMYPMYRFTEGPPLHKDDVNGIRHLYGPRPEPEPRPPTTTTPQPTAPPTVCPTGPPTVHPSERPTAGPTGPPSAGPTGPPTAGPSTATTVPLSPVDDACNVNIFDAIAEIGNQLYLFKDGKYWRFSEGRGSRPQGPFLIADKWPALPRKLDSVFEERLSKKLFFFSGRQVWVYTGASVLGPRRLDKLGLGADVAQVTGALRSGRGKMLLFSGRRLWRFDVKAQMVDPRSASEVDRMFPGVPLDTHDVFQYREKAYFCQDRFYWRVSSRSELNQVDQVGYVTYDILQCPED
Sequence of Disintegrin and metalloproteinase domain-containing protein 17 (Sus scrofa, UniProt O77636) (O77636 whole entry, the tested form may be a part): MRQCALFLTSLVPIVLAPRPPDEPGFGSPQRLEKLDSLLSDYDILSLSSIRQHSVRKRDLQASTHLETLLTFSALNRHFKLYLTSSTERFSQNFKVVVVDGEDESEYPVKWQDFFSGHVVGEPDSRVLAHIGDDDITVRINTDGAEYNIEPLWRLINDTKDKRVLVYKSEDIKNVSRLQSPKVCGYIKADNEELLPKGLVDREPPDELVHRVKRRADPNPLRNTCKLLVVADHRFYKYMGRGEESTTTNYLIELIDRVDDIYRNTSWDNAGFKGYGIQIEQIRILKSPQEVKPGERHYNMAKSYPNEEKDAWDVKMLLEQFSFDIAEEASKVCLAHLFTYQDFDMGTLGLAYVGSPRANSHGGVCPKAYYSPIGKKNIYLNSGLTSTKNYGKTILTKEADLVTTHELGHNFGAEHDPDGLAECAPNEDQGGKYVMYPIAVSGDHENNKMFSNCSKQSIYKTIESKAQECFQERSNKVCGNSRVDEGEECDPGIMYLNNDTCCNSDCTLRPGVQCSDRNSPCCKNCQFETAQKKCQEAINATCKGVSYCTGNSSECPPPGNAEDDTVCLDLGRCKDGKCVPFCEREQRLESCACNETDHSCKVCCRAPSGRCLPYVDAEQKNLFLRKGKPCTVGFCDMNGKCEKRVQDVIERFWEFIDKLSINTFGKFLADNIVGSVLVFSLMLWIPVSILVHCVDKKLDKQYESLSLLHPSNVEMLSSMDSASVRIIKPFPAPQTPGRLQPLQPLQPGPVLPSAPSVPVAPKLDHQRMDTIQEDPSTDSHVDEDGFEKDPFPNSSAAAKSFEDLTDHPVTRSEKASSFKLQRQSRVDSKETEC
Sequence of 72 kDa type IV collagenase (P08253 whole entry): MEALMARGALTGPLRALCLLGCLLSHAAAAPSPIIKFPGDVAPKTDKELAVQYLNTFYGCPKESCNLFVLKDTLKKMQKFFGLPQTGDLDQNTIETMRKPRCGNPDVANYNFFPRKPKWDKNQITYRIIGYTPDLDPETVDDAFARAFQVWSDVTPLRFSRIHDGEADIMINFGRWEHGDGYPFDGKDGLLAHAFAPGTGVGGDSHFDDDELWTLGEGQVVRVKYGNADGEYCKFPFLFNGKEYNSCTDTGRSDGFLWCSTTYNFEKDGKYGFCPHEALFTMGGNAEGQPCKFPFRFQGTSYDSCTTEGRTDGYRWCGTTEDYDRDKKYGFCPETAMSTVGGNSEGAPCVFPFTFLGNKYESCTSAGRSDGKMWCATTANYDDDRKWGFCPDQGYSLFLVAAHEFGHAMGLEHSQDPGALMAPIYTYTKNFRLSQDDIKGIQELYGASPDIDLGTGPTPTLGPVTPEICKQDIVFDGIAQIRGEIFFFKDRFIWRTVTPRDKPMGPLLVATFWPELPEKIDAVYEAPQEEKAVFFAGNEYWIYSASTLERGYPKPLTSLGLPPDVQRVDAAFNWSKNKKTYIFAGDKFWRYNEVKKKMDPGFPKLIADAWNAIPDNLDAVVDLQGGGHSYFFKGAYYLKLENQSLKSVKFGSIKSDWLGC

Usually Ki stands for the equilibrium dissociation constant of an inhibitor or competing ligand from its target. A lower Ki goes with tighter binding. As a reminder, the inhibition in vivo is the share of the control response that was lost under treatment. Higher therefore signals a response far below the control. What is called IC50 is the concentration at which inhibition is half-maximal. A higher IC50 goes with weaker potency. As to `Cc1cc(COc2ccc(S(=O)(=O)CC3CN(C(C)C)CCC3C(=O)NO)cc2)c2ccccc2n1` (stereo not given), the inhibition constant Ki in experiment [1] is more than 5000 nM; in [2], more than 3300 nM; in [6], more than 4900 nM; in [7], more than 2100 nM. In addition, in experiment [3], at 10 mg/kg the inhibition in vivo was 38%. Moreover, the values for the half-inhibitory concentration (IC50) in experiment [4] and in experiment [8] were 1.5 nM and 230 nM, respectively. Further, the “Caco-2 Papp” value in experiment [5] came to 0.1 ×10⁻⁶ cm/s.
A word on the ED50: it is the dose that gives a 50% effect, or the effect in half of the subjects. Take `CONC(=O)[C@H]1CCCN(C)[C@@H]1C(=O)Nc1ccc(OCc2cc(C)nc3ccccc23)cc1`: the inhibitory constant (Ki) in experiment [2] was more than 3300 nM; in [6], more than 4900 nM; in experiment [7] it was more than 2100 nM. For the same molecule, it took a dose of 3 mg/kg to reach the 50% effect level in [3] (ED50). In addition, in experiment [3], the inhibition in vivo at 10 mg/kg is more than 50%. Besides, the IC50 came out at 6.2 nM in experiment [4] and 20 nM in experiment [8]. Further, the “Caco-2 Papp” value in experiment [5] was 2.1 ×10⁻⁶ cm/s.
As to `Cc1cc(COc2ccc(S(=O)(=O)CC3(CC(=O)NO)CCCN(CC(C)C)C3)cc2)c2ccccc2n1` (stereo not given), the Ki in experiment [1] is more than 5000 nM; in experiment [2], more than 3300 nM; in experiment [6], more than 4900 nM; in experiment [7], more than 2100 nM. This molecule had an inhibition in vivo at 5 mg/kg in experiment [9] of 25%. Also, the values for the IC50 in [4] and in [8] were 3.3 nM and 2500 nM, respectively. Further, in experiment [5], the “Caco-2 Papp” value turned out to be 0.7 ×10⁻⁶ cm/s.
As for `Cc1cc(COc2ccc(S(=O)(=O)CC3C(C(=O)NO)CCN3C)cc2)c2ccccc2n1` (stereo not given), the Ki in experiment [1] was 1710 nM; in [2], more than 3300 nM; in experiment [6], more than 4900 nM; in experiment [7], more than 2100 nM. This molecule gave a 50% effective dose (ED50) in experiment [3] of 2.5 mg/kg. This molecule also yielded an inhibition in vivo at 10 mg/kg in [3] of 50%. Further, the IC50 in [4] was less than 1 nM; in [8], 180 nM. In [5], the “Caco-2 Papp” value was determined as 1 ×10⁻⁶ cm/s.
As to `CCC(C)N1CCC(C(=O)NO)C(CS(=O)(=O)c2ccc(OCc3cc(C)nc4ccccc34)cc2)C1` (stereo not given), the Ki in experiment [1] is more than 5000 nM; in experiment [2] it was more than 3300 nM; in experiment [6] it was more than 4900 nM; in experiment [7] it was more than 2100 nM. This molecule yielded an inhibition in vivo at 10 mg/kg in [3] of 33%. For the same molecule, the IC50 in experiment [4] is less than 1 nM; in experiment [8], 1070 nM. Moreover, in experiment [5], the “Caco-2 Papp” value is 1.8 ×10⁻⁶ cm/s.
Regarding `Cc1cc(COc2ccc(S(=O)(=O)CC3(CC(=O)NO)CCCNC3)cc2)c2ccccc2n1` (stereo not given), the inhibition constant Ki in experiment [1] was more than 5000 nM; in experiment [2], more than 3300 nM; in experiment [6], more than 4900 nM; in experiment [7], more than 2100 nM. Moreover, the inhibition in vivo at 5 mg/kg in experiment [9] was 31%. For the same molecule, the 50% inhibitory concentration (IC50) in experiment [4] was determined as 2.8 nM; in experiment [8], 123 nM. Further, in [5], the “Caco-2 Papp” value was 0.1 ×10⁻⁶ cm/s.
For `C=CCN1CCC(C(=O)NO)C(CS(=O)(=O)c2ccc(OCc3cc(C)nc4ccccc34)cc2)C1` (stereo not given), the Ki in experiment [1] was 503 nM; in [2] it was more than 3300 nM; in experiment [6], more than 4900 nM; in experiment [7], more than 2100 nM. For the same molecule, the inhibition in vivo at 10 mg/kg in experiment [3] was 25%. The IC50 in experiment [4] amounted to 1.8 nM; in experiment [8], 160 nM. For the same molecule, the “Caco-2 Papp” value in experiment [5] was 0.97 ×10⁻⁶ cm/s.
In the case of `Cc1cc(COc2ccc(S(=O)(=O)CC3NCCC3C(=O)NO)cc2)c2ccccc2n1` (stereo not given), the Ki in experiment [1] was 955 nM; in experiment [2] it was more than 3300 nM; in experiment [6], more than 4900 nM; in [7], more than 2100 nM. The inhibition in vivo at 10 mg/kg in [3] was 20%. In addition, the results for the half-maximal inhibitory concentration (IC50) in experiment [4] and in [8] were less than 1 nM and 83 nM, respectively. Besides, the “Caco-2 Papp” value in experiment [5] was 0.1 ×10⁻⁶ cm/s.
Turning to `Cc1cc(COc2ccc(S(=O)(=O)CC3(CC(=O)NO)CCCCN3)cc2)c2ccccc2n1` (stereo not given), the inhibition constant Ki in experiment [1] was 753 nM; in [2], more than 3300 nM; in [6] it was more than 4900 nM; in experiment [7], more than 2100 nM. Further, the inhibition in vivo at 5 mg/kg in experiment [9] came to 50%. For the same molecule, the results for the IC50 in experiment [4] and in [8] were less than 1 nM and 632 nM, respectively. Also, the “Caco-2 Papp” value in experiment [5] amounted to 1.7 ×10⁻⁶ cm/s.
Take `Cc1cc(COc2ccc(S(=O)(=O)CC3(CC(=O)NO)CCN(CC(C)C)C3)cc2)c2ccccc2n1` (stereo not given): the Ki in experiment [1] is 603 nM; in [2] it was 2170 nM; in experiment [6], more than 4900 nM; in [7] it was more than 2100 nM. This molecule also yielded an inhibition in vivo at 5 mg/kg in experiment [9] of 22%. The half-maximal inhibitory concentration (IC50) in [4] turned out to be 2.6 nM; in experiment [8], 161 nM. Also, the “Caco-2 Papp” value in experiment [5] turned out to be 0.8 ×10⁻⁶ cm/s.
With `CCCCN1CCC(C(=O)NO)C(CS(=O)(=O)c2ccc(OCc3cc(C)nc4ccccc34)cc2)C1` (stereo not given), the inhibitory constant (Ki) was more than 5000 nM in experiment [1], more than 3300 nM in experiment [2], more than 4900 nM in experiment [6] and more than 2100 nM in experiment [7]. Further, the inhibition in vivo at 10 mg/kg in experiment [3] came to 35%. Besides, the IC50 is less than 1 nM in experiment [4] and 900 nM in experiment [8]. Besides, the “Caco-2 Papp” value in experiment [5] was found to be 1.6 ×10⁻⁶ cm/s.
As for `C#CN1CCC(C(=O)NO)C(CS(=O)(=O)c2ccc(OCc3cc(C)nc4ccccc34)cc2)C1` (stereo not given), the Ki in experiment [1] is 377 nM; in [2], more than 3300 nM; in experiment [6], more than 4900 nM; in [7], more than 2100 nM. Testing at 10 mg/kg in experiment [3] gave an inhibition in vivo of 24%. The values for the half-inhibitory concentration (IC50) in [4] and in experiment [8] were 1 nM and 180 nM, respectively. Also, in [5], the “Caco-2 Papp” value was 1.3 ×10⁻⁶ cm/s.
On to `Cc1cc(COc2ccc(S(=O)(=O)CC3(CC(=O)NO)CCC3)cc2)c2ccccc2n1`, for which the Ki was 753 nM in experiment [1], 2570 nM in experiment [2], more than 4900 nM in experiment [6] and more than 2100 nM in experiment [7]. Besides, 5 mg/kg produced 86% inhibition in vivo in experiment [9]. The IC50 is less than 1 nM in experiment [4] and 223 nM in [8]. In experiment [5], the “Caco-2 Papp” value was 4.9 ×10⁻⁶ cm/s.
Turning to `Cc1cc(COc2ccc(S(=O)(=O)CC3(CC(=O)NO)CCCN(C)C3)cc2)c2ccccc2n1` (stereo not given), the Ki was 3870 nM in experiment [1], more than 3300 nM in experiment [2], more than 4900 nM in experiment [6] and more than 2100 nM in experiment [7]. For the same molecule, the inhibition in vivo at 5 mg/kg in [9] is 49%. For the same molecule, the half-maximal inhibitory concentration (IC50) in experiment [4] stood at 3.6 nM; in [8] it was 208 nM. In addition, the “Caco-2 Papp” value in experiment [5] was determined as 0.2 ×10⁻⁶ cm/s.
Consider `Cc1cc(COc2ccc(S(=O)(=O)CC3CNCCC3C(=O)NO)cc2)c2ccccc2n1` (stereo not given), for which the “Caco-2 Papp” value in experiment [10] was determined as 0.1 ×10⁻⁶ cm/s. The Ki in experiment [1] is more than 5000 nM; in experiment [2], more than 3300 nM; in [6], more than 4900 nM; in [7], more than 2100 nM. Besides, the half-maximal inhibitory concentration (IC50) turned out to be 1 nM in experiment [4] and 250 nM in experiment [8].
